Experimental data taken from ChEMBL document CHEMBL4014276, “Diphenylurea derivatives for combating methicillin- and vancomycin-resistant Staphylococcus aureus” (Eur J Med Chem, 2017).
In brackets after ≈: the same amount, converted by molar mass. Activity calls are given as the source filed them. No cut-off for these calls is given here.

Legend:
[1] = tested on: Staphylococcus aureus; assay: Antibacterial activity against methicillin-resistant Staphylococcus aureus USA300 NRS384 clinical isolate after 20 hrs by broth microdilution method; type: functional; details: USA300 NRS384, 20 h
How it was run: (§1)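 CLSI broth microdilution in cation-adjusted Mueller Hinton broth; compounds serially diluted, triplicate samples; 37 °C, 20 h. MIC read visually as lowest concentration with no visible growth; mean of triplicate determinations reported.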

[2] = tested on: Staphylococcus aureus; assay: Antibacterial activity against vancomycin-resistant Staphylococcus aureus VRSA4 after 20 hrs by broth microdilution method; type: functional; details: VRSA4, 20 h; how it was run: as §1
[3] = tested on: Staphylococcus aureus; assay: Antibacterial activity against vancomycin-resistant Staphylococcus aureus VRSA10 after 20 hrs by broth microdilution method; type: functional; details: VRSA10, 20 h; how it was run: as §1
[4] = Intrinsic clearance in human liver microsomes in presence of NADPH by LC-MS/MS method; type: ADME, microsome; details: read-out: CLH
[5] = tested on: Staphylococcus aureus; assay: Bactericidal activity against methicillin-resistant Staphylococcus aureus USA400 NRS123 clinical isolate assessed as disruption of bacterial membrane by measuring leakage of 280 nM absorbing material at 5 times MIC after 30 mins by spectrophotometric method; type: functional
[6] = tested on: Staphylococcus aureus; assay: Antibacterial activity against methicillin-resistant Staphylococcus aureus USA400 infected in Caenorhabditis elegans AU37 harboring (sek-1(km4);glp-4(bn2)I) mutant assessed as reduction in colony forming units at 10 ug/ml after 20 hrs by microscopic method relative to control; type: functional; set-up: scale not given: the % may be the effect or the level left
How it was run: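 C. elegans AU37 L4/adult worms infected on MRSA USA400 lawn 6 h, washed in M9; 15-25 worms per well treated with 10 µg/mL in triplicate for 20 h, PBS negative control; worms lysed with silicon carbide, plated on TSA with 5 µg/mL nalidixic acid, 37 °C 18 h; CFU per worm, Student's t-test with Holm-Sidak correction.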

[7] = Total AUC in naive Sprague-Dawley rat at 50 mg/kg ,po administered via gavage by LC-MS/MS method; type: ADME, organism-based; set-up: dose 50 mg/kg, time AUCmax, route oral; details: in vivo
How it was run: (§2)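 Male naïve rats, three animals; single oral gavage dose in 5% ethanol, 45% PEG 400, 50% water. Blood drawn into EDTA-K2 tubes over 24 h post dose; plasma protein-precipitated with acetonitrile, parent quantified by LC/MS/MS.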

[8] = Half life in naive Sprague-Dawley rat at 50 mg/kg ,po administered via gavage by LC-MS/MS method; type: ADME, organism-based; details: in vivo; how it was run: as §2
[9] = tested on: Staphylococcus aureus; assay: Antibacterial activity against methicillin-resistant Staphylococcus aureus USA400 NRS123 clinical isolate preincubated followed by bacterial subculturing for 2 weeks; type: functional
[10] = tested on: Staphylococcus aureus; assay: Bactericidal activity against methicillin-resistant Staphylococcus aureus USA400 infected in mouse J774 cells assessed as reduction in colony forming units at 16 ug/ml after 24 hrs by time kill assay relative to control; set-up: scale not given: the % may be the effect or the level left

C/C(=N\NC(=N)N)c1ccc(NC(=O)Nc2ccc(OC3CCCCCC3)cc2)cc1 gave an MIC [1] of 2 µg/mL (≈ 4.73 µM), an MIC [2] of 2 µg/mL (≈ 4.73 µM) and an MIC [3] of 8 µg/mL (≈ 18.9 µM). For the same compound, the microsomal CLint [4] was 33.9 µL/min/mg, the Activity [5] was “inactive” and the Activity [6] was >50%. The AUC [7] was 384 ng·h/mL, the half-life [8] was 16 h and the Activity [9] was “Active”. The Activity [10] was 69%.
